Measured values reported in ChEMBL document CHEMBL4330127, “Discovery of Novel Pyruvate Dehydrogenase Kinase 4 Inhibitors for Potential Oral Treatment of Metabolic Diseases” (J Med Chem, 2019).
The source made the active and inactive calls.

Assays:
Format in all cases: functional, cell-based
Mast cell = test: Inhibition of degranulation in IgE-labeled bone marrow-derived mast cells (unknown origin) assessed as reduction in beta-hexosaminidase release preincubated for 1 hr followed by HSA stimulation and measured after 15 mins
HCT-116 = test: Induction of apoptosis in human HCT116 cells assessed as increase in Bax expression at 10 to 50 uM after 24 hrs by Western blot analysis
In short: (§1)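 HCT116 and RKO cells given a range of compound doses for 24 h; lysates probed by Western blot for apoptosis-related proteins (p53, BAX, BCLxL).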

RKO = test: Induction of apoptosis in human RKO cells assessed as increase in Bax expression at 10 to 50 uM after 24 hrs by Western blot analysis; in short: as §1

Cl.O=C1c2ccccc2C(=O)c2c1cccc2-c1cnn(C2CCNCC2)c1
active: inhibition (Mast cell) Dose-dependent effect | Activity (HCT-116) | Activity (RKO)
